Experimental data as given in ChEMBL document CHEMBL5532737, “Lead Identification of Novel Naphthyridine Derivatives as Potent SOS1 Inhibitors” (ACS Med Chem Lett, 2024).
Calls of active or inactive are those of the source. No cut-off for these calls is given here.

Columns and labels:
[1] = molecular target: SOS1-KRAS (Homo sapiens, UniProt Q07889); experiment: Inhibition of SOS1/KRAS G12C mutant (unknown origin) protein-protein interaction incubated for 2 hrs by HTRF analysis; assay type: protein-complex assay
Sequence of SOS1-KRAS (Q07889 whole entry, looked up, stated change not applied): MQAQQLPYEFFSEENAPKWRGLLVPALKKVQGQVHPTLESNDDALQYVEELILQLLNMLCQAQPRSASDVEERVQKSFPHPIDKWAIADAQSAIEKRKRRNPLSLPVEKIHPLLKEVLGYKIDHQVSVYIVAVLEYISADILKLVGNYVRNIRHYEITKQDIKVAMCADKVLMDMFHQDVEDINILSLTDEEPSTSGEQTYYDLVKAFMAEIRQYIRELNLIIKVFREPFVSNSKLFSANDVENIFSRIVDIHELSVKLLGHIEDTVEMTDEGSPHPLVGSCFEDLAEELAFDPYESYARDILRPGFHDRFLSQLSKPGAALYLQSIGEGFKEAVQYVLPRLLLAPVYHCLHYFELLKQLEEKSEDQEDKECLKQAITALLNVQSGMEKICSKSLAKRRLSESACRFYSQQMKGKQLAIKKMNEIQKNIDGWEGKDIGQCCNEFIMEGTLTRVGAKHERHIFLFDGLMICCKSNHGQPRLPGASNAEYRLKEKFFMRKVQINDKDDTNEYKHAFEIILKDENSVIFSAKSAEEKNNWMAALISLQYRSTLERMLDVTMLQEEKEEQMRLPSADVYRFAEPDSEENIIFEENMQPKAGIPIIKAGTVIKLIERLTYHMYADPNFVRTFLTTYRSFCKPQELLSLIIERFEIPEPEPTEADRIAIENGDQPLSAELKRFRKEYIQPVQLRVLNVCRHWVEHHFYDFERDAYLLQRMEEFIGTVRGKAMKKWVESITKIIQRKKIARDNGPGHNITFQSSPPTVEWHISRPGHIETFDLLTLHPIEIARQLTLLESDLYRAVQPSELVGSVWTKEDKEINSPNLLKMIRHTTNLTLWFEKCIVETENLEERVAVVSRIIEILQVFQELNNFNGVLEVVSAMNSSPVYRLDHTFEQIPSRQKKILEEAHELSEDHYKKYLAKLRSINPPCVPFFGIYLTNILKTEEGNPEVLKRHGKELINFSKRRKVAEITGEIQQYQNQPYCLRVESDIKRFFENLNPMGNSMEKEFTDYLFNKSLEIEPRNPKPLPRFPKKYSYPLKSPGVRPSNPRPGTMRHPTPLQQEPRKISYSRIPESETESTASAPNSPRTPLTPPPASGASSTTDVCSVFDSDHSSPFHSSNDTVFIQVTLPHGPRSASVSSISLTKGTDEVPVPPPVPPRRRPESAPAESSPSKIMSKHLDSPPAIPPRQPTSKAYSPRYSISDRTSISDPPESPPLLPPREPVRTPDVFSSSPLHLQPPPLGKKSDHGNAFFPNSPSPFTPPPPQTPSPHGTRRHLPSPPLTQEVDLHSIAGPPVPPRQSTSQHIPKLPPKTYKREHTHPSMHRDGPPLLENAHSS

[2] = Inhibition of ERK phosphorylation in human PC-9 cells incubated for 1 hr by HTRF analysis; assay type: cell-based; conditions: PC-9, 1 h
[3] = Cmax in ICR mouse at 5 mg/kg, po measured upto 24 hrs by LCMS analysis; assay type: ADME, organism-based; conditions: in vivo
In short: (§1)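 Mice were dosed once orally at 5 mg/kg or intravenously at 1 mg/kg, both in solution in 5% DMSO + 95% (20% HP-β-CD). Cmax is the highest observed plasma concentration, AUC the area under the plasma concentration–time curve, and F the bioavailability. CL is reported as elimination rate and t1/2 as elimination half-life.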

[4] = AUC in ICR mouse at 5 mg/kg, po measured upto 24 hrs by LCMS analysis; assay type: ADME, organism-based; conditions: in vivo; in short: as §1
[5] = Oral bioavailability in ICR mouse at 5 mg/kg measured upto 24 hrs by LCMS analysis; assay type: ADME, organism-based; conditions: in vivo; in short: as §1
[6] = Clearance in ICR mouse at 1 mg/kg, iv measured upto 24 hrs by LCMS analysis; assay type: ADME, organism-based; conditions: in vivo; in short: as §1
[7] = Elimination half life in ICR mouse at 1 mg/kg, iv measured upto 24 hrs by LCMS analysis; assay type: ADME, organism-based; conditions: in vivo, read-out: beta t1/2 (converted); in short: as §1
[8] = Plasma protein binding in mouse assessed as unbound fraction incubated for 4 hrs by LC-MS/MS analysis; assay type: ADME, cell-free
[9] = Plasma protein binding in rat assessed as unbound fraction incubated for 4 hrs by LC-MS/MS analysis; assay type: ADME, cell-free
[10] = Plasma protein binding in dog assessed as unbound fraction incubated for 4 hrs by LC-MS/MS analysis; assay type: ADME, cell-free, Canis lupus familiaris
[11] = Plasma protein binding in human assessed as unbound fraction incubated for 4 hrs by LC-MS/MS analysis; assay type: ADME, cell-free
[12] = molecular target: T1, Cytochrome P450 1A2 (Homo sapiens, UniProt P05177); experiment: Inhibition of CYP1A2 in human liver microsomes incubated for 5 mins by LC-MS/MS analysis; assay type: ADME, Microsome
T1 sequence (P05177 whole entry): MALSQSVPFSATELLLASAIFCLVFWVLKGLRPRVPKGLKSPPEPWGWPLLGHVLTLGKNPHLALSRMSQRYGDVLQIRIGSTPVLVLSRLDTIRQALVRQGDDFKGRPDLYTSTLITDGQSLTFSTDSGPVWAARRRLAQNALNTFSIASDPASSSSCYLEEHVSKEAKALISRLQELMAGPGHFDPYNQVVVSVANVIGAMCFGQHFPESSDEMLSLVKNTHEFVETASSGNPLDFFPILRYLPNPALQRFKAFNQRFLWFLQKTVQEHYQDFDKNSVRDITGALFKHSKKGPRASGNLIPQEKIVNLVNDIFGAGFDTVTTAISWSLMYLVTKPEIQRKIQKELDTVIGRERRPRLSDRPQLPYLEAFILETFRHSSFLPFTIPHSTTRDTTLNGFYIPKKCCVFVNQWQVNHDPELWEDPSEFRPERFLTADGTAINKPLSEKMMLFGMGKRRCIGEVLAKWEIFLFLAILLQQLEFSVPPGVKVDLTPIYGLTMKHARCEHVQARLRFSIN

[13] = molecular target: Cytochrome P450 2C9 (Homo sapiens, UniProt P11712); experiment: Inhibition of CYP2C9 in human liver microsomes incubated for 5 mins by LC-MS/MS analysis; assay type: ADME, Microsome
Sequence of Cytochrome P450 2C9 (P11712 whole entry): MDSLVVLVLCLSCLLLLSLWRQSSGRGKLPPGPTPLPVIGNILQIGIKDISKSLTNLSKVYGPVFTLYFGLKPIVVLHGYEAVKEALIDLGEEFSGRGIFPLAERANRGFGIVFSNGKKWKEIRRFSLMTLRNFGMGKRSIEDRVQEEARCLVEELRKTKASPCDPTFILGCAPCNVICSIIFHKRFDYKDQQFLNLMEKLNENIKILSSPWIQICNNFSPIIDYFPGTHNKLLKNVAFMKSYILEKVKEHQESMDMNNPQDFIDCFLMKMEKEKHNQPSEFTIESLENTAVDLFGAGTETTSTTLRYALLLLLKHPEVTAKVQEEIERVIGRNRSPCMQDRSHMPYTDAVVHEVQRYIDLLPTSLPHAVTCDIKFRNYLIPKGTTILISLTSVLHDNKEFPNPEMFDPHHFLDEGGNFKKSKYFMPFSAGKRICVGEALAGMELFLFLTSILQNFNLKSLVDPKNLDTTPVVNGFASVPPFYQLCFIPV

[14] = molecular target: Cytochrome P450 2C19 (Homo sapiens, UniProt P33261); experiment: Inhibition of CYP2C19 in human liver microsomes incubated for 5 mins by LC-MS/MS analysis; assay type: ADME, Microsome
Sequence of Cytochrome P450 2C19 (P33261 whole entry): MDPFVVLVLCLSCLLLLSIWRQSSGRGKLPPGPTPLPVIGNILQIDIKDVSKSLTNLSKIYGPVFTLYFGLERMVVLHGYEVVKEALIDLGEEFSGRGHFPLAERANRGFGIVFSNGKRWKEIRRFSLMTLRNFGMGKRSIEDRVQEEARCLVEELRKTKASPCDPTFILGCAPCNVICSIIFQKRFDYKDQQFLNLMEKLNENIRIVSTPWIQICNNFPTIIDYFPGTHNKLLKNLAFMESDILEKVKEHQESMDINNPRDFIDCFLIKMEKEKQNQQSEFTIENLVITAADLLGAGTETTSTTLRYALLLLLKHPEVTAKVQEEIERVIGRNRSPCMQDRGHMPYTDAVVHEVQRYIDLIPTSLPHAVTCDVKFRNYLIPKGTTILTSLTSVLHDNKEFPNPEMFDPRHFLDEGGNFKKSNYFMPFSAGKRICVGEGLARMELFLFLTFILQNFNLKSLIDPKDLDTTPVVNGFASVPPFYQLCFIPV

[15] = molecular target: Cytochrome P450 2D6 (Homo sapiens, UniProt P10635); experiment: Inhibition of CYP2D6 in human liver microsomes incubated for 5 mins by LC-MS/MS analysis; assay type: ADME, Microsome
Sequence of Cytochrome P450 2D6 (P10635 whole entry): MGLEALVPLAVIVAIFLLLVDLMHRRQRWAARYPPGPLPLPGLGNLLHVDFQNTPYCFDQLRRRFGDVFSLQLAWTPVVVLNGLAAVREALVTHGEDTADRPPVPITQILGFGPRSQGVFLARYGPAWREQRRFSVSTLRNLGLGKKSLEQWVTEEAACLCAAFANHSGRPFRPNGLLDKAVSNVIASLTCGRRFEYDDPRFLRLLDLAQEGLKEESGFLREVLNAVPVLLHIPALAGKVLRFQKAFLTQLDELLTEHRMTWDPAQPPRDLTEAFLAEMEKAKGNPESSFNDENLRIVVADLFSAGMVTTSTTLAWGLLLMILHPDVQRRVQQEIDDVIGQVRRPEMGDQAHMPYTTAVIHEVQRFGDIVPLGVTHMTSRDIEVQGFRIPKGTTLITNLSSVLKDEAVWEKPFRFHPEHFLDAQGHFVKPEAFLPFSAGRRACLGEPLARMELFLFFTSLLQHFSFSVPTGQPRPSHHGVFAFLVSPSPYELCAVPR

[16] = molecular target: Cytochrome P450 3A4 (Homo sapiens, UniProt P08684); experiment: Inhibition of CYP3A4 in human liver microsomes incubated for 5 mins by LC-MS/MS analysis; assay type: ADME, Microsome
Sequence of Cytochrome P450 3A4 (P08684 whole entry): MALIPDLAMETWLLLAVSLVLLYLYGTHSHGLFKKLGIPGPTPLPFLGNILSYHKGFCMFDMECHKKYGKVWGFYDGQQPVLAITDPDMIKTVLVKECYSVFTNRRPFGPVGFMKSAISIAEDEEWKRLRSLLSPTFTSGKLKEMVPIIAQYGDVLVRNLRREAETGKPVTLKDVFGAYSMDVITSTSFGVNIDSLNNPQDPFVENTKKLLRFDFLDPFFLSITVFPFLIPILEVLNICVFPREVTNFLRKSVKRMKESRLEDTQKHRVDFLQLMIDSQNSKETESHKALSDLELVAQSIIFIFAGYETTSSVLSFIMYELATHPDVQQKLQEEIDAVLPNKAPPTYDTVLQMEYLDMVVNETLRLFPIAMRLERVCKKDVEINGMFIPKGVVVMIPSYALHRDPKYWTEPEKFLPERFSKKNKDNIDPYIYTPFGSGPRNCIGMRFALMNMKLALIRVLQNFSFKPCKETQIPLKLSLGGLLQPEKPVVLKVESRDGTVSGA

[17] = molecular target: Voltage-gated inwardly rectifying potassium channel KCNH2 (Homo sapiens, UniProt Q12809); experiment: Inhibition of hERG transfected in HEK293 cells by whole-cell manual patch clamp assay; assay type: toxicity, cell-based
Sequence of Voltage-gated inwardly rectifying potassium channel KCNH2 (Q12809 whole entry): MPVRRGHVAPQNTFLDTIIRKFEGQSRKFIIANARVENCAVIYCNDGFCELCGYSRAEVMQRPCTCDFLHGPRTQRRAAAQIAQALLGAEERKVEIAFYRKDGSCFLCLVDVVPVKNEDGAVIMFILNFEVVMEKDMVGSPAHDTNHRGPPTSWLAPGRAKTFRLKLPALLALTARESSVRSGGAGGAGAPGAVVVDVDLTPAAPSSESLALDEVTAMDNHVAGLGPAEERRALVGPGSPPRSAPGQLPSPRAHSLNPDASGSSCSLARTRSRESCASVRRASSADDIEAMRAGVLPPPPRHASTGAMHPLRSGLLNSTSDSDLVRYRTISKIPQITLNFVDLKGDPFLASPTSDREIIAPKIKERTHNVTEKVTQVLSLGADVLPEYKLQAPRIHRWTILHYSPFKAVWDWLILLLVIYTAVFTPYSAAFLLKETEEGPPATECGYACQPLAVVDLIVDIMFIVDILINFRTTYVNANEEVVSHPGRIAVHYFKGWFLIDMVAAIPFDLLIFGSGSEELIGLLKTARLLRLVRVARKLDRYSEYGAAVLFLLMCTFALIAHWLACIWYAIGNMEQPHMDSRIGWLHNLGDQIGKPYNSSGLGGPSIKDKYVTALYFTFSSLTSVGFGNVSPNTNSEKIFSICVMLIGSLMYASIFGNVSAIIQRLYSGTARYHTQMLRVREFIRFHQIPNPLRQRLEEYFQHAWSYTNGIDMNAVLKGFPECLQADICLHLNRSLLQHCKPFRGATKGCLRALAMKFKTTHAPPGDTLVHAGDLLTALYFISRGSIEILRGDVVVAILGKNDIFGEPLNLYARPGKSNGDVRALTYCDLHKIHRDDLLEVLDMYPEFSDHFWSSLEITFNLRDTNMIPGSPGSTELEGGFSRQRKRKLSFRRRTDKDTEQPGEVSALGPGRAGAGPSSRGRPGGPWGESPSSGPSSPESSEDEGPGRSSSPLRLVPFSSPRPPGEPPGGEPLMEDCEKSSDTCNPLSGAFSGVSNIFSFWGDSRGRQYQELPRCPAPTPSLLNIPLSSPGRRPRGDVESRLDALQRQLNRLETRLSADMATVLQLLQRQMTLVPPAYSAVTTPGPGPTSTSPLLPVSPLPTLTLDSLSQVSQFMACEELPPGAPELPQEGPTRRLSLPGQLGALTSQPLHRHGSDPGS

[18] = tested on: NCI-H358; experiment: Antiproliferative activity against human NCI-H358 cells harboring KRAS G12C mutant assessed as inhibition of cell proliferation incubated for 5 days by celltiter-glo 3D assay; assay type: functional, cell-based; conditions: NCI-H358, 120 h
[19] = Drug concentration in mouse plasma at 50 mg/kg, po measured for 8 hrs; assay type: ADME, organism-based; conditions: in vivo
In short: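 Mice received a single 50 mg/kg dose, and the unbound drug concentration in plasma was followed over time.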

[20] = tested on: NCI-H358; experiment: Antitumor activity against human NCI-H358 cells harboring KRAS G12C mutant xenografted in BALB/c mouse assessed as tumor growth inhibition at 50 mg/kg, po measured after 28 days; assay type: functional; conditions: NCI-H358, 672 h, time 28 day, read-out: TGI
In short: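 Subcutaneous NCI-H358 (KRAS G12C) xenograft mice given the drug orally. Efficacy is expressed as tumour growth inhibition (TGI), shown as mean ± SEM and compared with the vehicle group on day 28 (P < 0.05). Tumour p-ERK and plasma drug levels were measured 2 and 24 h after treatment.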

[21] = tested on: NCI-H358; experiment: Antitumor activity against human NCI-H358 cells harboring KRAS G12C mutant xenografted in BALB/c mouse assessed as reduction in ERK phosphorylation at 50 mg/kg, po measured for 2 to 24 hrs; assay type: functional, organism-based; conditions: time 2-24 hrs
In short: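 Tumor samples from NCI-H358 xenograft mice were assayed for p-ERK levels at 2 and 24 h after drug treatment. Plasma drug concentrations were measured at the same time points. Data are given as mean ± SEM.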

[22] = Toxicity against BALB/c mouse xenografted with human NCI-H358 cells harboring KRAS G12C mutant assessed as body weight loss at 50 mg/kg, po measured after 28 days; assay type: organism-based; conditions: in vivo, 672 h, time 28 day
[23] = tested on: NCI-H358; experiment: Antitumor activity against human NCI-H358 cells harboring KRAS G12C mutant xenografted in BALB/c mouse assessed as reduction in ERK phosphorylation at 50 mg/kg, po measured after 28 days; assay type: functional, organism-based; conditions: time 28.0 day

SMILES	IC50 [1] [nM]	IC50 [2] [nM]	other results
CC(=O)N1CCC(c2cc3c(N[C@H](C)c4cccc(C(F)F)c4F)ccnc3cn2)C1 (some centres undefined)	22	167	
C[C@@H](Nc1ccnc2cnc(N3CCOCC3)cc12)c1cccc(C(F)F)c1F	7	349	
COc1cc2nccc(N[C@H](C)c3cccc(C(F)F)c3F)c2cc1C1CC1	23	1070	
C[C@@H](Nc1ccnc2cnc(O[C@H]3CCOC3)cc12)c1cccc(C(F)F)c1F	15	770	
CC(=O)NC1CCN(c2cc3c(N[C@H](C)c4cccc(C(F)F)c4F)ccnc3cn2)CC1	12	490	
CC(=O)N1CCN(c2cc3c(N[C@H](C)c4cccc(C(F)F)c4F)ccnc3cn2)CC1	5.8	54	Cmax [3]: 714 ng/mL; AUC at 24 h [4]: 1950 ng·h/mL; bioavailability [5]: 81%; clearance [6]: 35 mL/min/kg; half-life [7]: 91.8 min; fraction unbound at 4 h [8]: 0.0675; fraction unbound at 4 h [9]: 0.0529; fraction unbound at 4 h [10]: 0.0545; fraction unbound at 4 h [11]: 0.0481; IC50 [12]: 17.5 µM; IC50 [13]: 5.69 µM; IC50 [14]: 3.16 µM; IC50 [15]: 11.1 µM; IC50 [16]: > 50 µM; IC50 [17]: 2450 nM; IC50 [18]: 322 nM; Drug uptake [19]: Active; inhibition in vivo at 50 mg/kg [20]: 76%; Activity [21]: Active
COc1cc2nccc(N[C@H](C)c3cccc(C(F)F)c3F)c2cc1N1CCS(=O)(=O)CC1	8.6	17	Cmax [3]: 10 ng/mL; AUC at 24 h [4]: 29 ng·h/mL; bioavailability [5]: 5%; clearance [6]: 127 mL/min/kg; half-life [7]: 105 min
COc1cc2nccc(N[C@H](C)c3cccc(C(F)F)c3F)c2cc1O[C@H]1CCNC1	6	497	
COc1cc2nc(C)nc(N[C@H](C)c3cc(N)cc(C(F)(F)F)c3)c2cc1O[C@H]1CCOC1		299	IC50 [18]: 90 nM; inhibition in vivo at 50 mg/kg [20]: 49%; Activity [22]: Non-Toxic; Activity [23]: Active
C[C@@H](Nc1ccnc2cnc(N3CCN(C)C(=O)C3)cc12)c1cccc(C(F)F)c1F	6.9	130	
COc1cc2nccc(N[C@H](C)c3cccc(C(F)F)c3F)c2cc1O[C@H]1CCN(C)C1	15	295	
COc1cc2nccc(N[C@H](C)c3cccc(C(F)F)c3F)c2cc1O[C@H]1CCOC1	6.7	212	
CC(=O)N1CCC(c2cc3c(N[C@H](C)c4cccc(C(F)F)c4F)ccnc3cn2)CC1	9.7	77	Cmax [3]: 424 ng/mL; AUC at 24 h [4]: 578 ng·h/mL; bioavailability [5]: 25%; clearance [6]: 40 mL/min/kg; half-life [7]: 52.8 min
C[C@@H](Nc1ccnc2cnc(N3CCC(O)CC3)cc12)c1cccc(C(F)F)c1F	8.5	156	
COc1cc2nccc(N[C@H](C)c3cccc(C(F)F)c3F)c2cc1O[C@H]1CCN(C(C)=O)C1	3.8	45	Cmax [3]: 77 ng/mL; AUC at 24 h [4]: 152 ng·h/mL; bioavailability [5]: 19%; clearance [6]: 107 mL/min/kg; half-life [7]: 27 min
COc1cc2nccc(N[C@H](C)c3cccc(C(F)F)c3F)c2cc1O[C@H]1CCN(C(=O)C2CC2)C1	10	92	
COc1cc2nccc(N[C@H](C)c3cccc(C(F)F)c3F)c2cc1N1CCN(C(C)=O)CC1	8.8	30	
COc1cc2nccc(N[C@H](C)c3cccc(C(F)F)c3F)c2cc1C1CCNCC1	14	798	
COc1cc2nccc(N[C@H](C)c3cccc(C(F)F)c3F)c2cc1OC1CCNCC1	13	1070	
COc1cc2nccc(N[C@H](C)c3cccc(C(F)F)c3F)c2cc1OC	11	548	
C[C@@H](Nc1ccnc2cnc(N3CCS(=O)(=O)CC3)cc12)c1cccc(C(F)F)c1F	5.2	56	Cmax [3]: 136 ng/mL; AUC at 24 h [4]: 406 ng·h/mL; bioavailability [5]: 36%; clearance [6]: 67 mL/min/kg; half-life [7]: 70.8 min
COc1cc2nccc(N[C@H](C)c3cccc(C(F)F)c3F)c2cc1C1CCN(C(C)=O)CC1	11	1030	
C[C@@H](Nc1ccnc2cnc(N3CCN(S(C)(=O)=O)CC3)cc12)c1cccc(C(F)F)c1F	13		
COc1cc2nccc(N[C@H](C)c3cccc(C(F)F)c3F)c2cc1O[C@H]1CCN(C(=O)C2CCOCC2)C1	13	73	
